Results from ChEMBL document CHEMBL1255324, “Absence of amphotericin B-tolerant persister cells in biofilms of some Candida species” (2008).
In brackets after ≈: the same amount, converted by molar mass. Activity calls are given as the source filed them. The rule behind the calls is not given here.

What was measured:
Candida albicans [1] = experiment: Antifungal activity against Candida albicans GDH 2346 exponential phase planktonic cell assessed as cell killing at 5 ug/ml after 24 hrs; type: functional, organism-based
Method in brief: (§1)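 Planktonic cells grown at 37°C with shaking in YNB/50 mM glucose. Exponential phase was 8 h for C. krusei, C. albicans and C. tropicalis, 11 h for C. parapsilosis and 18 h for C. glabrata; stationary phase was 48 h. Washed cells at ~10^7 cells ml−1 got amphotericin B (5–100 μg ml−1) in MOPS-buffered (pH 7) YNB glucose, 24 h at 37°C. Viable counts by plating. Two experiments in duplicate.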

Candida albicans [2] = experiment: Antifungal activity against Candida albicans GDH 2346 Biofilm assessed as resistant isolate at 100 ug/ml after 24 hrs; type: functional
Method in brief: (§2)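 Biofilms formed on 0.8 cm PVC discs. Standardized YNB/50 mM glucose-grown cells (OD520 0.8) adhered 1 h at 37°C, then grew 48 h at 37°C. Mature biofilms were exposed 24 h at 37°C to amphotericin B 5–100 μg ml−1 in YNB glucose buffered to pH 7 with 0.165 M MOPS; drug-free controls. Cells were scraped and vortexed off, washed in PBS, then viable counts were made by serial dilution and plating on YNB/200 mM glucose agar. Two independent experiments, each in duplicate.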

Candida albicans [3] = experiment: Antifungal activity against Candida albicans GDH 2346; type: functional
Candida albicans [4] = experiment: Antifungal activity against Candida albicans SC5314 biofilm persisters at 100 ug/ml after 24 hrs; type: functional, organism-based
Method in brief: (§3)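 PVC discs (0.8 cm) seeded with washed YNB/50 mM glucose-grown cells (OD520 0.8), adhered 1 h at 37°C, washed, and grown 48 h at 37°C in medium. Biofilms exposed 24 h at 37°C to amphotericin B (5–100 μg ml−1) in YNB glucose buffered to pH 7 with 0.165 M MOPS; drug-free controls. Cells scraped, vortexed, PBS-washed, viable counts on YNB/200 mM glucose agar. Two experiments in duplicate.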

Candida albicans [5] = experiment: Antifungal activity against Candida albicans SC5314 biofilm assessed as cell killing at 100 ug/ml after 24 hrs; type: functional, organism-based; method in brief: as §3
Nakaseomyces glabratus = experiment: Antifungal activity against Candida glabrata AAHB 12 exponential-phase planktonic cell assessed as cell killing at 5 ug/ml after 24 hrs; type: functional, organism-based; method in brief: as §1
Candida tropicalis [6] = experiment: Antifungal activity against Candida tropicalis AAHB 73 exponential-phase planktonic cell assessed as cell killing at 5 ug/ml after 24 hrs; type: functional, organism-based; method in brief: as §1
Pichia kudriavzevii [7] = experiment: Antifungal activity against Candida krusei Glasgow exponential-phase planktonic cell assessed as cell killing at 5 ug/ml after 24 hrs; type: functional, organism-based; method in brief: as §1
Candida parapsilosis [8] = experiment: Antifungal activity against Candida parapsilosis AAHB 4479 exponential-phase planktonic cell assessed as cell killing after 24 hrs; type: functional, organism-based; method in brief: as §1
Candida tropicalis [9] = experiment: Antifungal activity against Candida tropicalis AAHB 73 stationary-phase planktonic cell assessed as cell killing after 24 hrs; type: functional, organism-based; method in brief: as §1
Pichia kudriavzevii [10] = experiment: Antifungal activity against Candida krusei Glasgow stationary-phase planktonic cell assessed as cell killing after 24 hrs; type: functional, organism-based; method in brief: as §1
Candida parapsilosis [11] = experiment: Antifungal activity against Candida parapsilosis AAHB 4479 stationary-phase planktonic cell assessed as cell killing after 24 hrs; type: functional, organism-based; method in brief: as §1
Pichia kudriavzevii [12] = experiment: Antifungal activity against Candida krusei Glasgow Biofilm assessed as resistant isolates after 24 hrs; type: functional; method in brief: as §2
Candida parapsilosis [13] = experiment: Antifungal activity against Candida parapsilosis AAHB 4479 Biofilm assessed as resistant isolates after 24 hrs; type: functional; method in brief: as §2
Candida albicans [14] = experiment: Antifungal activity against Candida albicans GDH 2346 stationary phase planktonic cell assessed as cell killing at 5 ug/ml after 24 hrs; type: functional, organism-based; method in brief: as §1
Candida albicans [15] = experiment: Antifungal activity against Candida albicans SC5314 exponential/stationary phase planktonic cell assessed as cell killing at 100 ug/ml after 24 hrs; type: functional, organism-based; method in brief: as §1
Candida albicans [16] = experiment: Antifungal activity against Candida albicans SC5314 exponential/stationary phase planktonic cell assessed as persisters at 100 ug/ml after 24 hrs; type: functional, organism-based; method in brief: as §1

Compound: C[C@@H]1[C@H](O)[C@@H](C)/C=C/C=C/C=C/C=C/C=C/C=C/C=C/[C@H](O[C@@H]2O[C@H](C)[C@@H](O)[C@H](N)[C@@H]2O)C[C@@H]2O[C@](O)(C[C@@H](O)C[C@@H](O)[C@H](O)CC[C@@H](O)C[C@@H](O)CC(=O)O[C@H]1C)C[C@H](O)[C@H]2C(=O)O [AMPHOTERICIN B]
- Activity (Candida albicans [1]): Active
- Activity (Candida albicans [2]): 0.01%
- MIC (Candida albicans [3]): 1.3 µg/mL (≈ 1.41 µM)
- Activity (Candida albicans [4]): Active
- Activity (Candida albicans [5]): Active
- Activity (Nakaseomyces glabratus): Active
- Activity (Candida tropicalis [6]): Active
- Activity (Pichia kudriavzevii [7]): Active
- Activity (Candida parapsilosis [8]): inactive
- Activity (Candida tropicalis [9]): inactive
- Activity (Pichia kudriavzevii [10]): inactive
- Activity (Candida parapsilosis [11]): inactive
- Activity (Pichia kudriavzevii [12]): 0.001%
- Activity (Candida parapsilosis [13]): 0.07%
- Activity (Candida albicans [14]): Active
- Activity (Candida albicans [15]): Active
- Activity (Candida albicans [16]): Active
